# ChEMBL document CHEMBL1124968, “Synthesis and biological activity of new HMG-CoA reductase inhibitors. 2. Derivatives of 7-(1H-pyrrol-3-yl)-substituted-3,5-dihydroxyhept-6(E)-enoic (-heptanoic) acids” (J Med Chem, 1990)
# pIC50: −log10 of the molar value.
# Experiments:
# [1] = biological target: T1, 3-hydroxy-3-methylglutaryl-coenzyme A reductase (Rattus norvegicus, UniProt P51639); test: In vitro inhibition of HMG-CoA reductase of rat liver
# T1 sequence (P51639 whole entry): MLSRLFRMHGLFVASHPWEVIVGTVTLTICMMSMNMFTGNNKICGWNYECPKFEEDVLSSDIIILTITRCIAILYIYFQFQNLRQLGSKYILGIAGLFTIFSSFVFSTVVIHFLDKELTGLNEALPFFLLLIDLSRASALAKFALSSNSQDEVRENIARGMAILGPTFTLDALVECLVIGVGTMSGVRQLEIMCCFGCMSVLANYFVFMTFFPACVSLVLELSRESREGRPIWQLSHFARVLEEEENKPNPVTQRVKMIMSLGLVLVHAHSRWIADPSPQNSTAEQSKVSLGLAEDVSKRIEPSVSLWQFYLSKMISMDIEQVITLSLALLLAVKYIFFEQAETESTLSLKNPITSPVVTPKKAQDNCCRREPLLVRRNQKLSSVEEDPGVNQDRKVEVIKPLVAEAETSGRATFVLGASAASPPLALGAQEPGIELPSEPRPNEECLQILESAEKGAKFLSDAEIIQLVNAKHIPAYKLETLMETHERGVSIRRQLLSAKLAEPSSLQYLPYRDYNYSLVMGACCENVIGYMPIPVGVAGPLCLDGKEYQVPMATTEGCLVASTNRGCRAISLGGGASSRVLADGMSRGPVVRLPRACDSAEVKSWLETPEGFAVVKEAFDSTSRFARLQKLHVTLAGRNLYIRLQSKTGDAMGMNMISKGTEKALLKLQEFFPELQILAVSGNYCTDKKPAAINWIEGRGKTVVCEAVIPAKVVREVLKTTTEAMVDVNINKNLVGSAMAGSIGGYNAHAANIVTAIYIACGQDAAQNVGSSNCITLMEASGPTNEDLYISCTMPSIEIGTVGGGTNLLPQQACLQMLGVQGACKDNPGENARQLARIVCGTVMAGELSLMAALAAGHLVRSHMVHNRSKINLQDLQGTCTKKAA
# [2] = biological target: T2, 3-hydroxy-3-methylglutaryl-coenzyme A reductase (Homo sapiens) (UniProt P04035); test: Inhibition of cellular HMG-CoA reductase in cultures of hepatic cells (HEP G2, a human hepatoma cell line) relative to mevinolin; assay type: cell-based
# T2 sequence (whole entry): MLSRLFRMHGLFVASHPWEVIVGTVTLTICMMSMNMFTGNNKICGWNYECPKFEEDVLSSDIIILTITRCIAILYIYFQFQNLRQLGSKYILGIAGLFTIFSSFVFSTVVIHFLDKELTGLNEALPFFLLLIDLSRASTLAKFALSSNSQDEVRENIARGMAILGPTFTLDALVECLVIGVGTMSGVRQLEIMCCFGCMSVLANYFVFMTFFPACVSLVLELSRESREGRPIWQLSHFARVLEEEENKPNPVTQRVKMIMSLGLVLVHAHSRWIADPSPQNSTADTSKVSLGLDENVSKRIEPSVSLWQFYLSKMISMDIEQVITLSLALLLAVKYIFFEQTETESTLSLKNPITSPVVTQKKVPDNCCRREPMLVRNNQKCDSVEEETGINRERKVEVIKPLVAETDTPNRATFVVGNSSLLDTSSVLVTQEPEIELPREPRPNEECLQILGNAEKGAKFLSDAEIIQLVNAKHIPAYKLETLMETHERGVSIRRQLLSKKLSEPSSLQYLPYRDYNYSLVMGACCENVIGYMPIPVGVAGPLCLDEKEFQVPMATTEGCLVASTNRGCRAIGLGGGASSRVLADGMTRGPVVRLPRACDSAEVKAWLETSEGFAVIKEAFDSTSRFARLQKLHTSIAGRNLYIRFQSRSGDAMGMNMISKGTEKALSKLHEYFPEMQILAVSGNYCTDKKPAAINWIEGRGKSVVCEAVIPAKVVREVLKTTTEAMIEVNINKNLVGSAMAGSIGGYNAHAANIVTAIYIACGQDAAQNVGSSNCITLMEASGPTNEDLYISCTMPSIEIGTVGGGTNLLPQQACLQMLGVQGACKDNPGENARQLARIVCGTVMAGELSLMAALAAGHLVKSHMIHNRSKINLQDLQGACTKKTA
# Procedure, shortened: (§1)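 HEP G2 human hepatoma cells in culture; cellular HMG-CoA reductase inhibition read as reduced incorporation of sodium [14C]acetate into cholesterol; IC50 values varied somewhat between cell batches. Assay system as in the preceding paper.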
# [3] = biological target: T3, 3-hydroxy-3-methylglutaryl-coenzyme A reductase (Rattus norvegicus) (UniProt P51639); test: In vitro inhibition of solubilized, partially purified rat liver HMG-CoA reductase relative to mevinolin
# T3 sequence (whole entry): T1 sequence (P51639 whole entry)
# [4] = biological target: T4, 3-hydroxy-3-methylglutaryl-coenzyme A reductase (Homo sapiens, UniProt P04035); test: Inhibition of cellular HMG-CoA reductase in cultures of hepatic cells (HEP G2, a human hepatoma cell line); assay type: cell-based; procedure, shortened: as §1
# T4 sequence (P04035 whole entry): T2 sequence (whole entry)
# Canis familiaris [5] = test: Percent decrease in plasma LDL-cholesterol in dog was determined after oral administration of a dose of 10 mg/kg for 19 days; assay type: functional, Canis lupus familiaris; parameters: scale not given: the % may be the effect or the level left
# Procedure, shortened: (§2)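 Normally fed male beagle dogs (n = 4) given drug orally each day (20 mg/kg for 14 days or 10 mg/kg for 19 days); plasma LDL- and HDL-cholesterol followed as percent change.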
# Canis familiaris [6] = test: Percent increase in plasma HDL-cholesterol in dog was determined after oral administration of a dose of 10 mg/kg for 19 days; assay type: functional, Canis lupus familiaris; procedure, shortened: as §2
# Rattus norvegicus [7] = test: Inhibition of hepatic cholesterol de novo synthesis in male rats after po administration,; values are per cent of control
# Oryctolagus cuniculus [8] = test: Percent decrease in total plasma cholesterol in rabbit was determined after oral administration of a dose of 10 mg/kg for 6 days; assay type: functional; parameters: scale not given: the % may be the effect or the level left
# Procedure, shortened: (§3)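 Normally fed normolipemic rabbits given oral doses repeatedly (20 mg/kg for 10 days, n = 6; 10 mg/kg for 6 days, n = 4); total plasma cholesterol decrease expressed as percent.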
# Rattus norvegicus [9] = test: Inhibition of hepatic cholesterol de novo synthesis in male rats after po administration; values are per cent of control
# Rattus norvegicus [10] = test: Inhibition of hepatic cholesterol de novo synthesis in male rats after po administration, relative to mevinolin; assay type: functional
# Procedure, shortened: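 Male rats dosed orally. […] Dose 5 mg/kg bw for lactone form, optically pure; 10 mg/kg bw for racemic sodium salts. Potency expressed against optically pure mevinolin tested under the same conditions.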
# Canis familiaris [11] = test: Percent increase in plasma HDL-cholesterol in dog was determined after oral administration of a dose of 20 mg/kg for 14 days; assay type: functional, Canis lupus familiaris; procedure, shortened: as §2
# Oryctolagus cuniculus [12] = test: Percent decrease in total plasma cholesterol in rabbit was determined after oral administration of a dose of 20 mg/kg for 10 days; assay type: functional; parameters: scale not given: the % may be the effect or the level left; procedure, shortened: as §3
# Canis familiaris [13] = test: Percent decrease in plasma LDL-cholesterol in dog was determined after oral administration of a dose of 20 mg/kg for 14 days; assay type: functional, Canis lupus familiaris; parameters: scale not given: the % may be the effect or the level left; procedure, shortened: as §2
Structure (SMILES),pIC50 [1],Relative potency [2],Relative potency [3],pIC50 [4],further results
Cc1c(/C=C/[C@@H](O)C[C@@H](O)CC(=O)O)c(-c2ccc(F)cc2)cn1C(C)C,6.48,1,2,5.22,
CC[C@H](C)C(=O)O[C@H]1C[C@@H](C)C=C2C=C[C@H](C)[C@H](CC[C@@H]3C[C@@H](O)CC(=O)O3)[C@H]21 [LOVASTATIN],,,,,"Activity (Canis familiaris [5]): -18%; Activity (Canis familiaris [6]): 2%; level, % of control (Rattus norvegicus [7]): 14%; Activity (Oryctolagus cuniculus [8]): 25%"
CC(C)c1c(CC[C@@H](O)C[C@@H](O)CC(=O)[O-])c(-c2ccc(F)cc2)cn1C1CCCCC1.[Na+],,,,,"level, % of control (Rattus norvegicus [9]): 6%"
CC(C)c1c(/C=C/[C@@H](O)C[C@@H](O)CC(=O)[O-])c(-c2ccc(F)cc2)cn1-c1ccccc1.[Na+],,,,,"level, % of control (Rattus norvegicus [9]): 5.5%"
CC(C)c1c(CC[C@@H](O)C[C@@H](O)CC(=O)O)c(-c2ccc(F)cc2)cn1C(C)C (racemic),,2500,42,,
CC(C)c1c(CC[C@@H](O)C[C@@H](O)CC(=O)[O-])c(-c2ccc(F)cc2)cn1C(C)C.[Na+] (racemic),7.74,,,8.70,"Relative potency (Rattus norvegicus [10]): 156; level, % of control (Rattus norvegicus [9]): 9%; Activity (Oryctolagus cuniculus [8]): 42%"
CC(C)c1c(/C=C/[C@H](O)C[C@@H](O)CC(=O)O)c(-c2ccc(F)cc2)cn1C1CCCCC1,7.16,47,12,6.97,

# Further lines, with some results ahead:
pIC50 [1],Relative potency [2],Relative potency [3],pIC50 [4],Structure (SMILES),further results
,,300,,Cc1c(-c2ccc(F)cc2)c(CC[C@@H](O)C[C@@H](O)CC(=O)O)c(C(C)C)n1-c1ccccc1 [listing 1 of 2 here],
8.22,> 500,128,> 8.00,CC(C)c1c(CCC(O)CC(O)CC(=O)[O-])c(-c2ccc(F)cc2)cn1-c1ccccc1.[Na+] (racemic),"Relative potency (Rattus norvegicus [10]): 250; Activity (Canis familiaris [11]): 14%; Activity (Oryctolagus cuniculus [12]): 34%; Activity (Canis familiaris [13]): 48%; level, % of control (Rattus norvegicus [9]): 5.6%"
,,149,,Cc1c(-c2ccc(F)cc2)c(CC[C@@H](O)C[C@@H](O)CC(=O)O)c(C(C)C)n1-c1ccccc1 (racemic) [listing 1 of 2 here],
,,85,,CC(C)c1c(CC[C@@H](O)C[C@@H](O)CC(=O)O)c(-c2ccc(F)cc2)cn1C(C)C [listing 1 of 2 here],
7.15,9,11,6.24,Cc1c(CC[C@@H](O)C[C@@H](O)CC(=O)O)c(-c2ccc(F)cc2)c(C)n1-c1ccccc1,
8.05,,,,CC(C)c1c(CC[C@@H](O)C[C@@H](O)CC(=O)O)c(-c2ccc(F)cc2)cn1C(C)C [listing 2 of 2 here],
8.60,,,,Cc1c(-c2ccc(F)cc2)c(CC[C@@H](O)C[C@@H](O)CC(=O)O)c(C(C)C)n1-c1ccccc1 [listing 2 of 2 here],
6.60,1,3,5.30,Cc1c(/C=C/[C@@H](O)C[C@@H](O)CC(=O)O)c(-c2ccc(F)cc2)c(C)n1-c1ccccc1,
8.52,,257,,CC(C)c1c(CC[C@@H](O)C[C@@H](O)CC(=O)O)c(-c2ccc(F)cc2)cn1-c1ccccc1,
7.00,19,9,6.57,Cc1c(CC[C@@H](O)C[C@@H](O)CC(=O)O)c(-c2ccc(F)cc2)cn1C(C)C,
8.30,,,,Cc1c(-c2ccc(F)cc2)c(CC[C@@H](O)C[C@@H](O)CC(=O)O)c(C(C)C)n1-c1ccccc1 (racemic) [listing 2 of 2 here],
